From ChEMBL document CHEMBL5532650, “Discovery of an orally active nitrothiophene-based antitrypanosomal agent” (Eur J Med Chem, 2024)
Activity calls are given as the source filed them. No cut-off for these calls is given here.

Columns and labels:
[1] = tested on: Trypanosoma brucei brucei; test: Antitrypanosomal activity against bloodstream forms of Trypanosoma brucei brucei strain 427 assessed as growth inhibition measured after 48 hrs by Alamar blue assay; assay type: functional, organism-based; conditions: Trypanosoma brucei, 427, 48 h
In short: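 Bloodstream T. b. brucei 427 at 5 x 10^3 cells/well in supplemented HMI-9 with 10% FBS. Compounds in DMSO over 0.01–50 μM, triplicates. After 48 h exposure, Alamar blue was added for 4 h at 37°C. Fluorescence read at ex/em 530/590 nm; suramin was the positive control. EC50 = half-maximal trypanosomal viability.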

[2] = tested on: Trypanosoma brucei gambiense; test: Antitrypanosomal activity against bloodstream forms of Trypanosoma brucei gambiense 130R assessed as growth inhibition incubated for 68 hrs followed by treated with resazurin 4 to 6 hrs by resazurin based fluorescence assay; assay type: functional, organism-based
In short: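 Bloodstream 130R at 4x10^4 parasites/well in HMI-9 with 15% heat-inactivated fetal calf and 5% human serum. Eleven 3-fold dilutions spanned 100 to 0.002 μM. Plates ran 68 h at 37 °C in 5% CO2, then resazurin for 4–6 h. Fluorescence read at ex/em 536/588 nm; melarsoprol was the control.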

[3] = tested on: Trypanosoma brucei rhodesiense; test: Antitrypanosomal activity against bloodstream forms of Trypanosoma brucei rhodesiense STIB 900 assessed as growth inhibition incubated for 70 hrs followed by treated with resazurin 2 to 4 hrs by resazurin based fluorescence assay; assay type: functional, organism-based
In short: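 Bloodstream STIB 900 at 2x10^4 parasites/well in HMI-9 with 15% heat-inactivated horse serum. Eleven 3-fold dilutions spanned 100 to 0.002 μM. Plates ran 70 h at 37 °C in 5% CO2, then resazurin for 2–4 h. Fluorescence read at ex/em 536/588 nm; melarsoprol was the control.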

[4] = tested on: HepG2; test: Cytotoxicity against human HepG2 cells assessed as cell growth measured after 72 hrs mby MTT assay; assay type: toxicity, cell-based; conditions: hepg2, 72 h
In short: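 HepG2 in DMEM:F12 with 10% FBS were seeded at 5 x 10^5 cells/mL and allowed 18-24 h. Compounds in DMSO over 0.01–300 μM for 72 h. MTT was then added for 30 min, formazan dissolved in DMSO and absorbance read at 550 nm. Triplicates; SDS (10%) and podophyllotoxin were the controls. CC50 = half-maximal cellular viability.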

[5] = Selectivity index, ratio of CC50 for cytotoxicity against human HepG2 cells to EC50 for Antitrypanosomal activity against bloodstream forms of Trypanosoma brucei brucei strain 427; assay type: toxicity, cell-based; conditions: read-out: Selectivity Index
[6] = Selectivity index, ratio of CC50 for cytotoxicity against human HepG2 cells to EC50 for Antitrypanosomal activity against bloodstream forms of Trypanosoma brucei gambiense 130R; assay type: toxicity, cell-based
[7] = Selectivity index, ratio of CC50 for cytotoxicity against human HepG2 cells to EC50 for Antitrypanosomal activity against bloodstream forms of Trypanosoma brucei rhodesiense STIB 900; assay type: toxicity, cell-based
[8] = tested on: Trypanosoma brucei rhodesiense; test: Inhibition of Trypanosoma brucei rhodesiense MVAT4 strain Cathepsin-L expressed in Pichia pastoris at 10 uM relative to control
In short: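 Trypanosomal cathepsin L, expressed in Pichia pastoris and purified, was tested at 10 μM after 1 hour. The read-out was percentage inhibition, with E-64 as positive control.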

[9] = Metabolic stability in mouse liver microsomes assessed as half life at 0.1 uM measured for every 15 mins by HPLC-MS/MS analysis; assay type: ADME, Microsome; conditions: 0.25 h
[10] = Metabolic stability in mouse liver S9 fraction assessed as half life at 0.1 uM measured for every 15 mins by HPLC-MS/MS analysis; assay type: ADME, subcellular; conditions: s9, 0.25 h
[11] = Tmax in mouse at 25 mg/kg, po; assay type: ADME, organism-based; conditions: in vivo
[12] = Half life in mouse at 25 mg/kg, po; assay type: ADME, organism-based; conditions: in vivo

`CS(=O)(=O)/C=C/CNC(=O)c1ccc([N+](=O)[O-])s1` gave an EC50 [1] of 640 nM, an EC50 [2] of 250 nM and an EC50 [3] of 120 nM. The CC50 [4] was 98600 nM, the selectivity ratio [5] was 154 and the selectivity ratio [6] was 395. For the same molecule, the selectivity ratio [7] was 822, the inhibition [8] was 23.2% and the t1/2 [9] was > 60 min. For the same molecule, the t1/2 [10] was > 60 min.

For `Cc1ncc([N+](=O)[O-])n1CC(=O)N[C@H](/C=C/S(=O)(=O)c1ccccc1)CCc1ccccc1`, the EC50 [1] was > 50000 nM, the CC50 [4] was > 300000 nM and the inhibition [8] was 44.1%.

In the case of `CNC(=O)CCCNC(=O)c1cccs1`, the EC50 [1] is reported as > 30000 nM, the CC50 [4] is reported as > 300000 nM and the inhibition [8] is reported as “inactive”.

For `O=C(NC/C=C/S(=O)(=O)c1ccccc1)c1ccco1`, the EC50 [1] was 1950 nM, the CC50 [4] was 66300 nM and the selectivity ratio [5] was 34. For the same molecule, the inhibition [8] was 30.6%.

With `CS(=O)(=O)/C=C/CNC(=O)c1cccs1` the EC50 [1] was > 30000 nM, the CC50 [4] was > 300000 nM and the inhibition [8] was 23.6%.

Work on `CS(=O)(=O)CCCNC(=O)c1ccc([N+](=O)[O-])s1` yielded an EC50 [1] of 1290 nM, a CC50 [4] of 98600 nM and a selectivity ratio [5] of 76.4. The inhibition [8] was 11.1%.

`CNC(=O)/C=C/[C@H](CCc1ccccc1)NC(=O)c1ccc([N+](=O)[O-])s1` showed an EC50 [1] of 180 nM, an EC50 [2] of 30 nM and an EC50 [3] of 40 nM. The CC50 [4] was 60000 nM, the selectivity ratio [5] was 333 and the selectivity ratio [6] was 2000. For the same molecule, the selectivity ratio [7] was 1500, the inhibition [8] was 58.4% and the t1/2 [9] was > 60 min. The t1/2 [10] was 19.49 min.

For `O=C(N[C@H](/C=C/S(=O)(=O)c1ccccc1)CCc1ccccc1)c1cc(Cl)c([N+](=O)[O-])[nH]1`, the EC50 [1] was 31200 nM, the CC50 [4] was > 160000 nM and the inhibition [8] was 26.7%.

`CSc1ccc(OCc2ncc([N+](=O)[O-])n2C)cc1` [FEXINIDAZOLE] gave a Tmax [11] of 15 min and a half-life [12] of 48 min.

Work on `CNC(=O)/C=C/[C@H](CCc1ccccc1)NC(=O)c1ccc([N+](=O)[O-])o1` yielded an EC50 [1] of 300 nM, an EC50 [2] of 60 nM and an EC50 [3] of 140 nM. It also gave a CC50 [4] of 41700 nM, a selectivity ratio [5] of 139 and a selectivity ratio [6] of 694. The selectivity ratio [7] was 298, the inhibition [8] was 54.8% and the t1/2 [9] was > 60 min. The t1/2 [10] was 20.49 min.
